FLuc act counter: FLuc activators, initial screening, artefact control for FLuc-dependent activation tests, biochemical, ATPlite luminescence. activation factor at 10 µM. Luciferin 4-monooxygenase (Photinus pyralis), P08659. 200,000 tested, under 10 active. ATPlite luciferase biochemical, 10 min; 0 = ATP-free wells, 1 = DMSO control;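 active means luciferase activation factor, scaled between plate controls, of at least 2 with compound at 10 µM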
Target sequence (P08659 whole entry, looked up): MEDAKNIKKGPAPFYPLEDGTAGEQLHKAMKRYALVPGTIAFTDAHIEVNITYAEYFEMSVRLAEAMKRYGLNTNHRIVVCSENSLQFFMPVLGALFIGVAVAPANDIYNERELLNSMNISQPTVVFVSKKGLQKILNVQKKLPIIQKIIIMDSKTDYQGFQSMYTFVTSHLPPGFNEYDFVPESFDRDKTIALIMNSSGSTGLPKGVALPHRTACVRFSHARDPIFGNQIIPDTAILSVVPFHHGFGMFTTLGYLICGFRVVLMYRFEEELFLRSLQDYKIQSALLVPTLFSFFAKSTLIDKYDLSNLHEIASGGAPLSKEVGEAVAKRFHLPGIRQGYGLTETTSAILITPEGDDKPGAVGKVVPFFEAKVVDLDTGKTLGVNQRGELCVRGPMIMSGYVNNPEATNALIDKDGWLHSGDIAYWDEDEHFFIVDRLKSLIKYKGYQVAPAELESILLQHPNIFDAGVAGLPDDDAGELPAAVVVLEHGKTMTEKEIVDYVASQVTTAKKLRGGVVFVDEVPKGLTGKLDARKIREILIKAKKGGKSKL
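Assay system: Luciferase/luciferin detection reagent, cell-free biochemical luciferase assay / Read-out: luciferase activation / Benchmarks: No-ATP low control, compound-free enzyme-plus-ATP high control / Medium: PBS buffer for ATP / Detection: luminescence measurement of luciferase light output / Schedule: 10 min at ambient temperature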
STAT1 activator: STAT1 signaling activators, primary screen, cell-based, HTS, luciferase reporter | AID 932, 2007 | NIH 3T3 STAT1-luciferase reporter, IFN-gamma, luminescence; 100% = IFN-gamma alone, no compound | activation (% of control), % at 5.5 µM | 2.6% of 200,000 active;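 active means activation above the screen-wide mean activation plus 3 SD, cut at about 130% in these data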
Pf gametocyte: late stage P. falciparum gametocyte viability inhibitors, primary screen, ATP luminescence, HTS; 0.065% of 150,000 active; P. falciparum stage V gametocytes, 24 h; AID 743093, 2013; inhibition, % at 10.9 µM;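 active means inhibition above the mean plus 3 SD of compounds within the control limits, set per campaign, cut at about 38% in these data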
NF-kB expr up: activators of NF-kB expression in neurons, primary screen, cell-based, HTS; human neuronal cells, NF-kB reporter expression; active compounds read high; fold change at 12.5 µM; 1.6% of 190,000 active; AID 1239, 2008; in the data active means fold change above about 3.3
APP 5'UTR act: activators of APP 5'UTR luciferase reporter, primary screen, SH-SY5Y cells; SH-SY5Y APP 5'UTR luciferase reporter, luminescence; zero percent = DMSO vehicle wells; activation, % at 2 µM; 1% of 190,000 active; AID 1276, 2008;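 active means activation above a set limit, based on mean plus 3 SD of controls, cut at about 140% in these data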
FLuc inh counter: firefly luciferase enzyme inhibitors, primary screen, artefact control for luciferase-based inhibitor screens, biochemical, luminescence, ATPLite; inhibition, % at 10 µM; 1.5% of 200,000 active; Luciferin 4-monooxygenase (Photinus pyralis), P08659; 10 min;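 active means inhibition above about 50% when tested at 10 µM, limit read from the data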
Of the large screens only hits and unclear results are named; the others gave an inactive call. A selection: hits, their analogues and other compounds. The true share with any hit is near 3.5%.

O=C(CNC(=O)c1cccs1)OCC(=O)c1ccccc1	none (no result: APP 5'UTR act)
N#CC1=C(N)Oc2cc(N)ccc2C1C1CCCCC1 (centres undefined)	none (no result: Pf gametocyte)
Cc1ccsc1/C=N/Nc1ncc(Cl)cc1Cl	STAT1 activator 140 (no result: APP 5'UTR act)
CC1(C)Cc2nc3sc4c(NCCO)ncnc4c3cc2CS1	none (no result: FLuc act counter, STAT1 activator, NF-kB expr up, APP 5'UTR act, FLuc inh counter)
NC(=O)c1ccccc1NC(=O)/C=C/c1ccc(Cl)cc1	STAT1 activator 144, APP 5'UTR act 160, FLuc inh counter 80 (no result: Pf gametocyte)
Cc1ccc(NC(=O)c2ccc([N+](=O)[O-])cc2Cl)nc1	STAT1 activator 136
CCc1ccc2nc3nc(C)cc(C)c3c(N)c2c1	STAT1 activator 136
O=c1c2ccccc2nnn1CSc1nnc2ccccn12	STAT1 activator 146
O=C(NN=C1C2CC3CC(C2)CC1C3)c1cccs1	none (no result: Pf gametocyte)
CN(C)S(=O)(=O)c1ccc(NC(=O)c2cc3ccccc3o2)cc1	none
Cc1ccccc1Nc1nc2ccccc2s1	STAT1 activator 143, NF-kB expr up 5.6
O=C(NCCO)C(=O)c1c(-c2ccccc2)cc2ccccn12	none
COc1cccc(-c2nc(=S)c3c(o2)CCCC3)c1	STAT1 activator 144.0, APP 5'UTR act 170.5
CC(C)CN(C)Cc1c(C(=O)N2CCc3ccccc3C2)nc2ccc(Cl)cn12	NF-kB expr up 5.1
CN(C(=O)Nc1ccc(Cl)cc1Cl)C1CCCC1	STAT1 activator 135
Cc1ccccc1C(=O)Nc1ccc(-c2nnc(SC(C)C(=O)O)n2C)cc1 (centres undefined)	none (no result: FLuc act counter, STAT1 activator, NF-kB expr up, APP 5'UTR act, FLuc inh counter)
CCOc1ccc(NC(=O)Nc2cccs2)cc1	NF-kB expr up 4.5, FLuc inh counter 83 (no result: Pf gametocyte, APP 5'UTR act)
Cc1cc(/C=C(\C#N)c2nc3ccccc3[nH]2)c(C)n1C	STAT1 activator 142, FLuc inh counter 78
COc1cccc(NC(=O)C(=O)N2CCOCC2)c1	STAT1 activator 136 (no result: Pf gametocyte, APP 5'UTR act)
O=C(/C=C/c1ccc(Br)cc1)NC(=O)c1ccccc1O	NF-kB expr up 3.9, FLuc inh counter 91 (no result: Pf gametocyte)
Cc1ccc(C(=O)Nc2nc3ccccc3n2CCN2CCCC2)cc1	STAT1 activator 141
CCOC(=O)N1CCN(C(=O)CCc2ccc(S(=O)(=O)NCCc3ccccc3)cc2)CC1	none (no result: Pf gametocyte)
C/C(=N\OC(=O)NC(C)C)c1sc(-c2ccccc2)nc1C	none
O=C(NC12CC3CC(CC(C3)C1)C2)c1ccc(COc2ccc(Cl)cc2[N+](=O)[O-])o1	none (no result: Pf gametocyte)
CCCC(=O)Nc1nc2ccc3nc(C)sc3c2s1	none (no result: Pf gametocyte)
CCc1ccc(-c2cc(-c3n[nH]c(=S)n3CC)c3ccccc3n2)cc1	FLuc inh counter 64 (no result: Pf gametocyte)
CC1CN(C2=NC(=O)/C(=C/c3ccncc3)S2)CC(C)O1 (centres undefined)	none (no result: FLuc act counter, STAT1 activator, NF-kB expr up, APP 5'UTR act, FLuc inh counter)
CSc1ccc(/C=C/C(=O)NC(=O)c2ccccc2O)cc1	NF-kB expr up 3.7, FLuc inh counter 86
COc1ccccc1CCc1nnc(CCC(=O)N(C)Cc2cccc3cnccc23)o1	STAT1 activator 131 (no result: Pf gametocyte)
O=C(NC1CCN(S(=O)(=O)c2ccccc2)CC1)c1cccc(F)c1	none (no result: FLuc act counter, STAT1 activator, NF-kB expr up, APP 5'UTR act, FLuc inh counter)
CCN1C(=C2C(=O)c3ccccc3C2=O)C=Cc2ccccc21	none
Nc1nc(COc2ccccc2)cs1	none (no result: Pf gametocyte)
Cc1ccc(C(=O)Oc2oc(-c3ccco3)nc2C=Nc2ccccc2)cc1	STAT1 activator 139 (no result: Pf gametocyte)
CC(=NC1CCCC1)c1c(C)[nH]n(-c2nc3ccccc3s2)c1=O	STAT1 activator 142
CN1C(=O)/C(=C/c2ccc3c(c2)OCO3)N=C1c1ccccc1	FLuc inh counter 62.5
c1ccc2c(Nc3nnc(-c4ccncc4)s3)cccc2c1	FLuc inh counter 52 (no result: Pf gametocyte)
O=C(COc1ccccc1)Nc1ccc(Cl)cc1Cl	STAT1 activator 134, NF-kB expr up 3.5, FLuc inh counter 50 (no result: Pf gametocyte)
CCCCn1c(/N=C/c2ccc3c(c2)OCO3)nc2ccccc21	none
COc1ccc2c(c1)CC/C(=C/c1ccco1)C2=O	STAT1 activator 132.7, NF-kB expr up 8.13, APP 5'UTR act 181.2, FLuc inh counter 81.1
CCN1CCN(Cc2nc3c(c(=O)n(C)c(=O)n3C)n2Cc2ccccc2Cl)CC1	none (no result: Pf gametocyte)
CCCn1c(NC(=O)c2ccccc2)nc2ccccc21	none (no result: Pf gametocyte)
CSc1nc2ccc3nc(NC(=O)c4ccc(C)cc4)sc3c2s1	none (no result: Pf gametocyte)
O=C(/C=C/c1ccc2c(c1)OCO2)c1ccco1	FLuc inh counter 58
O=C(CSc1nc2ccccc2c(=O)n1NC(=O)c1ccccc1)c1ccc(Cl)cc1	APP 5'UTR act 158
COc1ccccc1NS(=O)(=O)c1cccc(NC(=O)c2cc3ccccc3oc2=O)c1	STAT1 activator 140 (no result: Pf gametocyte)
COc1ccc(C=Nc2cccc3c(=O)[nH][nH]c(=O)c23)c2ccccc12	none (no result: Pf gametocyte)
Cc1ccccc1Nc1ncnc2c1cnn2C	none (no result: FLuc act counter, STAT1 activator, NF-kB expr up, APP 5'UTR act, FLuc inh counter)
COc1nnc(-c2ccc(N3CCCCC3)c(NC(=O)COc3ccccc3)c2)c2ccccc12	none (no result: FLuc act counter, STAT1 activator, NF-kB expr up, APP 5'UTR act, FLuc inh counter)
O=C(N/N=C/c1cccc(F)c1)c1c(O)c2c([nH]c1=O)CCCC2	APP 5'UTR act 141.7
O=C(c1coc(=O)c2ccccc12)N1CCN(Cc2ccccc2)CC1	none (no result: Pf gametocyte)
CCOC(=O)CC(=O)CSc1nc2c(cc1C#N)CCCCC2	STAT1 activator 141, NF-kB expr up 4.6
O=C(COC(=O)C1CCN(S(=O)(=O)c2cccs2)CC1)NCc1ccccc1	none
O=C(NCc1ccc2c(c1)OCO2)c1ccc(N2CCCC2=O)cc1	none (no result: Pf gametocyte)
Cc1nc2ccc(NC(=O)c3ccccc3)cc2s1	STAT1 activator 131
Clc1ccc(-c2nnc(-c3ccccc3)c(-c3ccccc3)n2)cc1	none (no result: FLuc act counter, STAT1 activator, NF-kB expr up, APP 5'UTR act, FLuc inh counter)
Cc1cccnc1NC(=O)Nc1ccc(F)cc1	STAT1 activator 136 (no result: Pf gametocyte)
CN1C(=O)CSC1=Nc1ccc(F)cc1	none (no result: FLuc act counter, STAT1 activator, NF-kB expr up, APP 5'UTR act, FLuc inh counter)
CCOc1ccc(OCc2cccc(C(=O)N3CCCCCC3)c2)cc1	FLuc inh counter 67
O=Cc1ccc(OCc2cccc(C(F)(F)F)c2)cc1O	none
CC(=O)Nc1ccc(C(=O)OCC(=O)Nc2ccccc2Sc2ccccc2)cc1	none
CCS(=O)(=O)c1ccc(O)c(NC(=O)Nc2ccccc2OC)c1	none (no result: FLuc act counter, STAT1 activator, NF-kB expr up, APP 5'UTR act, FLuc inh counter)
Cc1ccc(C)c(NC(=O)c2ccccn2)c1	none (no result: Pf gametocyte)
COc1ccccc1NC(=O)COC(=O)C1CC1	none
O=C(CN1CCc2ccccc21)NN1CC(=O)N(c2ccc(Cl)cc2)CC1=O	none (no result: FLuc act counter, STAT1 activator, NF-kB expr up, APP 5'UTR act, FLuc inh counter)
Cc1ccc(C)c(NC(=S)Nc2ncccc2C)c1	STAT1 activator 132

Screening data from PubChem BioAssay.
